Source: ChEMBL document CHEMBL3526139, “Clinical pharmacokinetics, metabolism, and drug-drug interaction of carfilzomib” (Drug Metab Dispos, 2013)

Tests used:
Cytochrome P450 2C19 = Cytochrome P450 2C19 (Homo sapiens, UniProt P33261); experiment: Drug metabolism in pooled human hepatocytes assessed as disapperance rate at 1 uM by LC-MS/MS analysis in presence of 10 uM CYP2C19 inhibitor (+)-N-3-benzylnirvanol; assay type: ADME, cell-based, Hepatocyte
How it was run: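 Pooled human hepatocytes in suspension (~0.5 x 10^6 viable cells/mL) were incubated with 1 µM carfilzomib at 37°C under 5% CO2, with or without isoform-selective CYP chemical inhibitors. Reactions were quenched with acetonitrile at 0, 15, 30, 60 and 120 min. Carfilzomib was quantified by non-validated LC-MS/MS after protein precipitation.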

[1] = Cmax in human patient with relapsed solid tumor at 20 mg/m'2, iv administered on days 1, 2, 8, 9, 15 and 16 of 28-day cycle over 2 to 10 mins measured on day 16 of cycle 1 by LC-MS/MS analysis; assay type: ADME, organism-based; parameters: route intravenous; settings: in vivo
How it was run: (§1)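 Patients with relapsed solid tumors (n=3) received carfilzomib IV at 20 mg/m2. Plasma was sampled on Days 1 and 16 of Cycle 1 before dosing, at end of administration, and at 5, 15, 30 min and 1, 2, 4 h after. Samples underwent solid phase extraction and LC-MS/MS with d10-carfilzomib internal standard over 0.100–200 ng/mL. Parameters were derived noncompartmentally (constant IV infusion model) from actual elapsed time from infusion start.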

CYP3A [2] = biological target: T1, CYP3A (Homo sapiens, UniProt P08684+P20815+P24462+Q9HB55); experiment: Inhibition of CYP3A in human liver microsomes assessed as substrate metabolite formation using midazolam as substrate preincubated with microsomes for 30 mins prior to substrate addition measured after 5 mins by LC-MS/MS analysis; assay type: ADME; settings: probe midazolam
How it was run: (§2)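 HLM (16-donor pool) were preincubated 30 min with carfilzomib 0.01–10 µM before addition of midazolam or testosterone at about Km. Metabolite formation was measured by LC-MS/MS after 5 min, in duplicate, relative to 0.5% acetonitrile controls.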

CYP3A [3] = biological target: T1, CYP3A; experiment: Inhibition of CYP3A in human liver microsomes assessed as substrate metabolite formation using testosterone as substrate measured after 5 mins by LC-MS/MS analysis; assay type: ADME; settings: probe testosterone
How it was run: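 Pooled HLM from 16 donors were incubated at 37°C in duplicate with carfilzomib 0.01–10 µM and probe substrate at about its Km. Substrates were phenacetin, amodiaquine, diclofenac, S-mephenytoin, dextromethorphan, testosterone and midazolam. Protein was 0.1 mg/mL, or 0.05 mg/mL with midazolam. Reactions ran 5 min without preincubation, then were quenched with acetonitrile. Metabolites were measured by LC-MS/MS relative to 0.5% acetonitrile controls.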

[4] = Drug excretion in urine of human multiple myeloma patient with normal renal function at 15 mg/m'2, iv on days 1, 2, 8, 9, 15 and 16 of 28-day cycle over 2 to 10 mins by LC-MS/MS analysis relative to total drug dose; assay type: ADME, organism-based; settings: read-out: Drug excretion
How it was run: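 Urine was collected 0–5 h and 5–24 h after dosing on Cycle 1 Day 1, with acetonitrile added at 25% of sample volume. Carfilzomib and metabolites were quantified by LC-MS/MS (carfilzomib and M15 4.00–2000 ng/mL, M14 10.0–5000 ng/mL) and expressed as percent of dose.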

[5] = AUC infinity in human patient with relapsed solid tumor at 20 mg/m'2, iv administered over 2 to 10 mins on days 1, 2, 8, 9, 15 and 16 of 28-day cycle measured on day 1 of cycle 1 by LC-MS/MS analysis; assay type: ADME, organism-based; parameters: route intravenous, time infinity; settings: plasma; how it was run: as §1
[6] = Drug excretion in urine of iv dosed human patient with relapsed and refractory hematological malignancies assessed as morpholino-hPhe-Leu metabolite formation administered on days 1, 2, 8, 9, 15 and 16 of 28-day cycle over 2 to 10 mins by LC-MS/MS analysis; assay type: ADME, organism-based; settings: in vivo
[7] = Half life in human patient with relapsed solid tumor at 20 mg/m'2, iv administered on days 1, 2, 8, 9, 15 and 16 of 28-day cycle over 2 to 10 mins measured on day 1 of cycle 1 by LC-MS/MS analysis; assay type: ADME, organism-based; settings: in vivo; how it was run: as §1
[8] = Plasma protein binding in iv dosed human multiple myeloma patient at 15 mg/m'2 in first cycle and escalated to 20 mg/m'2 thereafter administered on days 1, 2, 8, 9, 15 and 16 of 28-day cycle over 2 to 10 mins by LC-MS/MS analysis; assay type: ADME, organism-based; settings: read-out: PPB (converted)
How it was run: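 Plasma taken at end of administration and 5 min after, on Days 1 and 15 of Cycle 1 and Day 15 of Cycle 2, was dialyzed 6 h at 37°C against pH 7.4 sodium phosphate buffer by rapid equilibrium dialysis. Samples were matrix-matched, extracted by acetonitrile precipitation and quantified by LC-MS/MS.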

Plasma [9] = experiment: Drug metabolism in plasma of human multiple myeloma patient assessed as morpholino-hPhe metabolite formation at 15 mg/m'2, iv administered as single dose measured within first 30 mins after end of drug infusion by LC-MS/MS analysis; assay type: ADME, organism-based; settings: in vivo, 0.5 h
How it was run: (§3)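 Patients with multiple myeloma received a single 15 mg/m2 carfilzomib dose. Plasma was sampled pre-dose, at end of infusion, at 5, 15, 30 min and at 1, 1.5, 2, 4, 6, 24 h. Samples were protein-precipitated and analyzed by LC-MS/MS (metabolites 0.500–500 ng/mL) with deuterated internal standards.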

Cytochrome P450 3A = Cytochrome P450 3A (Homo sapiens, UniProt P08684+P20815+Q9HB55+P24462); experiment: Time-dependent inhibition of CYP3A in human liver microsomes assessed as testosterone 6-hydroxylation using testosterone as substrate measured after 25-fold diution by LC-MS/MS analysis in presence of NADPH; assay type: ADME
How it was run: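 Pooled HLM (16 donors, mixed gender) preincubated in duplicate with carfilzomib 0, 0.5, 1, 3, 5 and 8 µM plus NADPH-generating system (1 mM NADP, 5 mM glucose-6-phosphate, 1 unit/mL G6PDH) for 0–30 min. Microsomal protein in preincubation: 2.5 mg/mL (testosterone) or 1.25 mg/mL (midazolam). Aliquots then diluted 25-fold into 50 mM potassium phosphate, 3 mM MgCl2, 1 mM EDTA, pH 7.4. Residual activity measured over 5 min with testosterone 200 µM or midazolam 40 µM plus NADPH-generating mixture, 37°C. KI and kinact derived.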

Plasma [10] = experiment: Drug metabolism in plasma of human multiple myeloma patient assessed as morpholino-hPhe-Leu-Phe-Leu-diol metabolite formation at 15 mg/m'2, iv administered as single dose measured within first 30 mins after end of drug infusion by LC-MS/MS analysis; assay type: ADME, organism-based; settings: in vivo, 0.5 h; how it was run: as §3
CYP3A [11] = biological target: T1, CYP3A; experiment: Inhibition of CYP3A in human liver microsomes assessed as substrate metabolite formation using testosterone as substrate preincubated with microsomes for 30 mins prior to substrate addition measured after 5 mins by LC-MS/MS analysis; assay type: ADME; settings: probe testosterone; how it was run: as §2
[12] = Plasma clearance in human patient with relapsed solid tumor at 20 mg/m'2, iv administered over 2 to 10 mins on days 1, 2, 8, 9, 15 and 16 of 28-day cycle measured on day 1 of cycle 1 by LC-MS/MS analysis; assay type: ADME, organism-based; how it was run: as §1
[13] = AUC last in human patient with relapsed solid tumor at 20 mg/m'2, iv administered on days 1, 2, 8, 9, 15 and 16 of 28-day cycle over 2 to 10 mins measured on day 16 of cycle 1 by LC-MS/MS analysis; assay type: ADME, organism-based; parameters: route intravenous, time 0 - last; settings: plasma; how it was run: as §1

Cytochrome P450 2C19, sequence (P33261 whole entry, canonical isoform): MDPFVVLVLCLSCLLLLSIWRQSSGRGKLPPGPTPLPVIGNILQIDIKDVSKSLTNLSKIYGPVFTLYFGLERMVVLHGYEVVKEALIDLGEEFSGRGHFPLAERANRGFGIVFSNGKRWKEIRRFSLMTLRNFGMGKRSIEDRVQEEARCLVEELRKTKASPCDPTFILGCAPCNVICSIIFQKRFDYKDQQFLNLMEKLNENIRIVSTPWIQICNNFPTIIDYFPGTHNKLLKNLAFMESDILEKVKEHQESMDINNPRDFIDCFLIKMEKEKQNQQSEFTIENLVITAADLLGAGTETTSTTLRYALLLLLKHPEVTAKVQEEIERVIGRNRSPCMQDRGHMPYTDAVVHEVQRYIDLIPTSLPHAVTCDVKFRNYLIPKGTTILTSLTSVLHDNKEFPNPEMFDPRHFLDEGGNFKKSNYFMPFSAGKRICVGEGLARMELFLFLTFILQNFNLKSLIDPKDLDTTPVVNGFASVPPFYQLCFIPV

**Q.** Which Drug metabolism (Cytochrome P450 2C19) does the source give for `CC(C)C[C@H](NC(=O)[C@H](CCc1ccccc1)NC(=O)CN1CCOCC1)C(=O)N[C@@H](Cc1ccccc1)C(=O)N[C@@H](CC(C)C)C(=O)[C@@]1(C)CO1` [CARFILZOMIB] here?
**A.** Its Drug metabolism is 0.016 min⁻¹.

**Q.** And the Cmax [1]?
**A.** The Cmax was 3710 ng/mL.

**Q.** And the IC50 at 5 min (CYP3A [2])?
**A.** The IC50 at 5 min was 490 nM.

**Q.** What about the IC50 at 5 min (CYP3A [3]) of the same compound?
**A.** Its IC50 at 5 min is greater than 10000 nM.

**Q.** What about the dose excreted [4] of the same compound?
**A.** The dose excreted was less than 1%.

**Q.** What about the AUC(0-inf) [5] of the same compound?
**A.** Its AUC(0-inf) is 238 ng·h/mL.

**Q.** What about the Drug excretion [6] of the same compound?
**A.** The Drug excretion was “metabolite_detected”.

**Q.** What about the half-life [7] of the same compound?
**A.** Its half-life is 1 h.

**Q.** What about the fraction unbound [8] of the same compound?
**A.** The fraction unbound was 0.024.

**Q.** And the Drug metabolism (Plasma [9])?
**A.** Its Drug metabolism is “metabolite_detected”.

**Q.** And the “inhibition (INH)” value (Cytochrome P450 3A)?
**A.** The value was “Active”.

**Q.** And the Drug metabolism (Plasma [10])?
**A.** Its Drug metabolism is “metabolite_detected”.

**Q.** And the IC50 at 5 min (CYP3A [11])?
**A.** Its IC50 at 5 min is greater than 970 nM.

**Q.** What about the clearance [12] of the same compound?
**A.** The clearance was 2430 mL/min.

**Q.** And the AUC(0-t) [13]?
**A.** Its AUC(0-t) is 301 ng·h/mL.
